Test results published in ChEMBL document CHEMBL4196063, “A novel synthetic peptide inspired on Lys49 phospholipase A2 from Crotalus oreganus abyssus snake venom active against multidrug-resistant clinical isolates” (2018).
Calls of active or inactive are those of the source. Where a SMILES comes first, the peptide text is derived from it.

Key:
Escherichia coli [1] = assay: Antibacterial activity against Escherichia coli ATCC 25922 at 5.95 to 190 uM after 24 hrs by CLSI broth microdilution method; type: functional, organism-based
Method in brief: (§1)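 Strains were kept frozen in MHB with 20% glycerol, subcultured in MHB, and grown on Mueller Hinton agar at 37 °C for a day. Peptide was dissolved in medium and serially diluted into MHB in 96-well plates, then bacterial suspension was added (1 × 10⁸ CFU/ml). Plates were held at 37 °C for 24 h and growth inhibition read at 595 nm. Runs were done at least three times, mean ± SD.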

Pseudomonas aeruginosa [2] = assay: Antibacterial activity against Pseudomonas aeruginosa 31NM at 575 uM after 24 hrs by agar well diffusion assay; type: functional, organism-based
Method in brief: (§2)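 Agar well diffusion followed Bauer/CLSI with minor changes. Strains were subcultured in MHB and grown on Mueller Hinton agar at 37 °C for a day. Wells were punched aseptically, and 100 μl of peptide in PBS (575 μM) was placed in each well. Plates were incubated at 37 °C for 24 h and inhibition halo diameters measured by caliper. Commercial antibiotics served as positive control, with at least three runs.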

Escherichia coli [3] = assay: Antibacterial activity against Escherichia coli ATCC 25922 at 575 uM after 24 hrs by agar well diffusion assay; type: functional, organism-based; method in brief: as §2
Pseudomonas aeruginosa [4] = assay: Growth inhibition of Pseudomonas aeruginosa 31NM at 5.95 uM after 24 hrs by CLSI broth microdilution method; type: functional; conditions: read-out: GI
Method in brief: (§3)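 Broth microdilution per CLSI. Peptide dissolved in Mueller Hinton broth and serially diluted (5.95–190 μM tested) in MHB. Bacteria were subcultured in MHB and grown on Mueller Hinton agar at 37 °C for a day, then added at 1 × 10⁸ CFU/ml. Incubation 37 °C for 24 h, with growth read at 595 nm. Antibiotic positive and medium negative controls. At least three runs, mean ± SD.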

Staphylococcus aureus [5] = assay: Antibacterial activity against Staphylococcus aureus BEC9393 at 5.95 to 190 uM after 24 hrs by CLSI broth microdilution method; type: functional, organism-based; method in brief: as §1
Staphylococcus aureus [6] = assay: Antibacterial activity against Staphylococcus aureus rib1 at 575 uM after 24 hrs by agar well diffusion assay; type: functional, organism-based; method in brief: as §2
Pseudomonas aeruginosa [7] = assay: Antibacterial activity against Pseudomonas aeruginosa ATCC 27853 at 5.95 to 190 uM after 24 hrs by CLSI broth microdilution method; type: functional, organism-based; method in brief: as §1
Pseudomonas aeruginosa [8] = assay: Antibacterial activity against Pseudomonas aeruginosa 31NM at 5.95 to 190 uM after 24 hrs by CLSI broth microdilution method; type: functional, organism-based; method in brief: as §1
Pseudomonas aeruginosa [9] = assay: Antibacterial activity against Pseudomonas aeruginosa ATCC 27853 at 575 uM after 24 hrs by agar well diffusion assay; type: functional, organism-based; method in brief: as §2
Staphylococcus aureus [10] = assay: Antibacterial activity against Staphylococcus aureus rib1 at 5.95 to 190 uM after 24 hrs by CLSI broth microdilution method; type: functional, organism-based; method in brief: as §1
Staphylococcus aureus [11] = assay: Antibacterial activity against Staphylococcus aureus BEC9393 at 575 uM after 24 hrs by agar well diffusion assay; type: functional, organism-based; method in brief: as §2
Pseudomonas aeruginosa [12] = assay: Growth inhibition of Pseudomonas aeruginosa ATCC 27853 at 5.95 uM after 24 hrs by CLSI broth microdilution method; type: functional; conditions: ATCC 27853, 24 h, read-out: GI; method in brief: as §3

CC[C@H](C)[C@H](NC(=O)[C@H](CCCNC(=N)N)NC(=O)[C@H](Cc1ccc(O)cc1)NC(=O)[C@H](CCCCN)NC(=O)[C@@H](N)CCCCN)C(=O)N[C@@H](Cc1ccc(O)cc1)C(=O)N1CCC[C@H]1C(=O)N[C@@H](CCCCN)C(=O)N[C@@H](Cc1ccccc1)C(=O)N[C@@H](CC(C)C)C(=O)N[C@@H](CS)C(=O)N[C@@H](CCCCN)C(=O)N[C@@H](CCCCN)C(=O)O (H-KKYRIYPKFLCKK-OH)
52%: inhibition of growth at 5.95 µM (Pseudomonas aeruginosa [12])
active: Activity (Escherichia coli [1]) | Activity (Pseudomonas aeruginosa [2]) | Activity (Escherichia coli [3]) | Activity (Staphylococcus aureus [5]) | Activity (Staphylococcus aureus [6]) | Activity (Pseudomonas aeruginosa [7]) | Activity (Pseudomonas aeruginosa [8]) | Activity (Pseudomonas aeruginosa [9]) | Activity (Staphylococcus aureus [10]) | Activity (Staphylococcus aureus [11])
48%: inhibition of growth at 5.95 µM (Pseudomonas aeruginosa [4])

CC(C)C[C@H](NC(=O)[C@H](Cc1ccccc1)NC(=O)[C@H](CCCCN)NC(=O)[C@@H]1CCCN1C(=O)[C@@H](N)Cc1ccc(O)cc1)C(=O)N[C@@H](CS)C(=O)N[C@@H](CCCCN)C(=O)N[C@@H](CCCCN)C(=O)N1CCC[C@H]1C(=O)O (H-YPKFLCKKP-OH)
inactive: Activity (Pseudomonas aeruginosa [2]) | Activity (Escherichia coli [3]) | Activity (Staphylococcus aureus [6]) | Activity (Pseudomonas aeruginosa [9]) | Activity (Staphylococcus aureus [11])
